Test results as given in ChEMBL document CHEMBL3853270, “Influence of Birch Bark Triterpenes on Keratinocytes and Fibroblasts from Diabetic and Nondiabetic Donors” (2016).
The source made the active and inactive calls. The calls are words filed in the database; no cut-off is given here.

Legend:
Type in all cases: functional
Keratinocyte [1] = assay: Effect on cellular connection related gene expression in non-diabetic adult human primary keratinocytes assessed as CLDN4 mRNA levels at 1.96 uM after 6 hrs by qPCR analysis
Keratinocyte [2] = assay: Effect on pro-inflammatory related gene expression in non-diabetic young human primary keratinocytes assessed as IL6 mRNA levels at 1.96 uM after 6 hrs by qPCR analysis
Keratinocyte [3] = assay: Effect on chemokines related gene expression in non-diabetic young human primary keratinocytes assessed as CXCL10 mRNA levels at 1.96 uM after 6 hrs by qPCR analysis
In short: (§1)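 Primary human keratinocytes (nondiabetic young or adult, diabetic adult donors) were exposed to compound for 6 h, with 0.1% DMSO as solvent control. Total RNA came from 400 000 cells per sample and was assayed on a Fluidigm Biomark high-throughput qPCR chip. Results are fold change vs solvent control, from 2−4 independent experiments on two donors per group, with SD. Groups were compared by one-way ANOVA with Bonferroni post-test.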

Keratinocyte [4] = assay: Effect on antiinflammatory related gene expression in non-diabetic adult human primary keratinocytes assessed as NFKBIA mRNA levels at 1.96 uM after 6 hrs by qPCR analysis
In short: (§2)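 Primary keratinocytes from nondiabetic young and adult and diabetic adult donors; 400 000 cells per sample, 6 h exposure at 1.96 or 9.81 μM. RNA extracted and read on a high-throughput qPCR chip. Results are fold change versus 0.1% DMSO solvent control from 5−7 independent experiments over two donors per group, SD, one-way ANOVA with Bonferroni post-test.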

Keratinocyte [5] = assay: Effect on growth factor related gene expression in diabetic adult human primary keratinocytes assessed as PDGFB mRNA levels at 1.96 uM after 6 hrs by qPCR analysis; in short: as §1
Keratinocyte [6] = assay: Effect on AQP3 mRNA expression levels in diabetic adult human primary keratinocytes at 1.96 uM after 6 hrs by qPCR analysis; in short: as §2
Keratinocyte [7] = assay: Effect on cellular connection related gene expression in non-diabetic young human primary keratinocytes assessed as GJB2 mRNA levels at 9.81 uM after 6 hrs by qPCR analysis
Keratinocyte [8] = assay: Effect on AQP3 mRNA expression levels in non-diabetic young human primary keratinocytes at 9.81 uM after 6 hrs by qPCR analysis; in short: as §2
Keratinocyte [9] = assay: Effect on growth factor related gene expression in non-diabetic adult human primary keratinocytes assessed as GDF15 mRNA levels at 9.81 uM after 6 hrs by qPCR analysis; in short: as §1
Keratinocyte [10] = assay: Effect on growth factor related gene expression in non-diabetic adult human primary keratinocytes assessed as PDGFB mRNA levels at 9.81 uM after 6 hrs by qPCR analysis; in short: as §1
Keratinocyte [11] = assay: Effect on chemokines related gene expression in diabetic adult human primary keratinocytes assessed as IL8 mRNA levels at 9.81 uM after 6 hrs by qPCR analysis
Keratinocyte [12] = assay: Effect on antioxidant related gene expression in diabetic adult human primary keratinocytes assessed as SOD2 mRNA levels at 9.81 uM after 6 hrs by qPCR analysis
Fibroblast [13] = assay: Effect on pro-inflammatory related gene expression in non-diabetic young human primary fibroblasts assessed as IL1R1 mRNA levels at 1.96 uM after 6 hrs by qPCR analysis
Fibroblast [14] = assay: Effect on transcription factor related gene expression in non-diabetic young human primary fibroblasts assessed as JUN mRNA levels at 1.96 uM after 6 hrs by qPCR analysis
Fibroblast [15] = assay: Effect on antiinflammatory related gene expression in non-diabetic adult human primary fibroblasts assessed as SOCS3 mRNA levels at 1.96 uM after 6 hrs by qPCR analysis
In short: (§3)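 Primary dermal fibroblasts from one nondiabetic young, one nondiabetic adult and one diabetic adult donor; 320 000 cells per sample, 6 h at 1.96 or 9.81 μM. RNA measured on a high-throughput qPCR chip. Fold change versus 0.1% DMSO control, four independent experiments, SD, one-way ANOVA with Bonferroni post-test.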

Fibroblast [16] = assay: Effect on growth factor related gene expression in diabetic adult human primary fibroblasts assessed as VEGFA mRNA levels at 1.96 uM after 6 hrs by qPCR analysis
In short: (§4)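 Primary human dermal fibroblasts (young or adult nondiabetic, adult diabetic donor) were treated for 6 h against a 0.1% DMSO solvent control. RNA from 320 000 cells per sample was measured by Fluidigm Biomark high-throughput qPCR. Values are fold change relative to solvent control, from four independent experiments, with SD. One-way ANOVA with Bonferroni post-test was applied.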

Fibroblast [17] = assay: Effect on transcription factor related gene expression in diabetic adult human primary fibroblasts assessed as JUN mRNA levels at 1.96 uM after 6 hrs by qPCR analysis
Fibroblast [18] = assay: Effect on pro-inflammatory related gene expression in non-diabetic young human primary fibroblasts assessed as IL1B mRNA levels at 9.81 uM after 6 hrs by qPCR analysis
Fibroblast [19] = assay: Effect on chemokines related gene expression in non-diabetic young human primary fibroblasts assessed as IL8 mRNA levels at 9.81 uM after 6 hrs by qPCR analysis; in short: as §4
Fibroblast [20] = assay: Effect on chemokines related gene expression in diabetic adult human primary fibroblasts assessed as CCL2 mRNA levels at 9.81 uM after 6 hrs by qPCR analysis
Fibroblast [21] = assay: Effect on growth factor related gene expression in non-diabetic young human primary fibroblasts assessed as VEGFA mRNA levels at 9.81 uM after 6 hrs by qPCR analysis; in short: as §4
Fibroblast [22] = assay: Effect on MMP1 mRNA expression levels in non-diabetic young human primary fibroblasts at 9.81 uM after 6 hrs by qPCR analysis; in short: as §3
Fibroblast [23] = assay: Effect on MMP1 mRNA expression levels in non-diabetic adult human primary fibroblasts at 9.81 uM after 6 hrs by qPCR analysis; in short: as §3
Fibroblast [24] = assay: Effect on adhesion molecules related gene expression in diabetic adult human primary fibroblasts assessed as ICAM1 mRNA levels at 9.81 uM after 6 hrs by qPCR analysis
In short: (§5)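 Dermal fibroblasts from nondiabetic adult and diabetic adult donors, exposed for 6 h at 1.96 or 9.81 μM. ICAM-1 and VCAM-1 mRNA measured by standard qRT-PCR, n = 3. Fold change versus 0.1% DMSO control, SD, one-way ANOVA with Bonferroni post-test.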

Fibroblast [25] = assay: Effect on adhesion molecules related gene expression in non-diabetic adult human primary fibroblasts assessed as VCAM1 mRNA levels at 1.96 uM after 6 hrs by qPCR analysis; in short: as §5
[26] = Effect on wound healing activity in non-diabetic adult human primary keratinocytes assessed as upregulation of TNFalpha protein levels at 1.96 uM after 24 hrs by bead-based suspension array analysis; details: Keratinocyte
[27] = Effect on wound healing activity in non-diabetic adult human primary keratinocytes assessed as upregulation of soluble E-selectin protein levels at 1.96 uM after 24 hrs by bead-based suspension array analysis; details: Keratinocyte
[28] = Upregulation of wound healing activity related soluble ICAM1 protein levels in non-diabetic adult human primary keratinocytes at 1.96 uM after 24 hrs by bead-based suspension array analysis; details: Keratinocyte
[29] = Effect on wound healing activity in diabetic adult human primary fibroblasts assessed as upregulation of RANTES protein levels at 1.96 uM after 24 hrs by bead-based suspension array analysis; details: Fibroblast
[30] = Effect on wound healing activity in diabetic adult human primary fibroblasts assessed as upregulation of MIF protein levels at 1.96 uM after 24 hrs by bead-based suspension array analysis; details: Fibroblast

C=C(C)[C@@H]1CC[C@]2(CO)CC[C@]3(C)[C@H](CC[C@@H]4[C@@]5(C)CC[C@H](O)C(C)(C)[C@@H]5CC[C@]43C)[C@@H]12 [BETULIN]
fold change (FC) (Keratinocyte [1]): 1
fold change (FC) (Keratinocyte [2]): 3.6
fold change (FC) (Keratinocyte [3]): 1.9
fold change (FC) (Keratinocyte [4]): 1.4
fold change (FC) (Keratinocyte [5]): 1
fold change (FC) (Keratinocyte [6]): 0.8
fold change (FC) (Keratinocyte [7]): 0.8
fold change (FC) (Keratinocyte [8]): 1.1
fold change (FC) (Keratinocyte [9]): 1
fold change (FC) (Keratinocyte [10]): 0.9
fold change (FC) (Keratinocyte [11]): 56
fold change (FC) (Keratinocyte [12]): 1.6
fold change (FC) (Fibroblast [13]): 3.7
fold change (FC) (Fibroblast [14]): 1
fold change (FC) (Fibroblast [15]): 24.4
fold change (FC) (Fibroblast [16]): 2.4
fold change (FC) (Fibroblast [17]): 1.3
fold change (FC) (Fibroblast [18]): 5.7
fold change (FC) (Fibroblast [19]): 32
fold change (FC) (Fibroblast [20]): 1.7
fold change (FC) (Fibroblast [21]): 2
fold change (FC) (Fibroblast [22]): 1
fold change (FC) (Fibroblast [23]): 2.3
fold change (FC) (Fibroblast [24]): 2.3
fold change (FC) (Fibroblast [25]): 63
Activity [26]: Active
Activity [27]: Active
Activity [28]: Active
Activity [29]: Active
Activity [30]: Active
